Screening data: PubChem, several laboratories
This is a sample that favours compounds with a hit; in the whole collection about 5.7% have one here.
SKKanGAS inh: S. pyogenes SKKanGAS growth inhibitors in kanamycin, primary screen, streptokinase expression inhibitor project, SKKanGAS strain, BacTiter-Glo luminescence; 6 h; inhibition, % at 7.5 µM; 300,000 tested, 1.3% active; AID 1662, 2009;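 active = mean replicate score, as percent of positive control median, at least 50; inconclusive = mean below 50 but one replicate at or above 50; inactive = mean and every replicate below 50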;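 note: strain carries kanamycin resistance gene driven by streptokinase promoter and grows in 40 µg/ml kanamycin; loss of luminescence reflects streptokinase promoter inhibition or plain growth inhibition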
T cruzi inh: inhibitors of intracellular T. cruzi growth, primary screen, luminescence, NIH3T3 host cells. T. cruzi beta-gal in NIH3T3, 90 h. inhibition, % (test concentration not listed). 300,000 tested, 1.4% active;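 active = mean inhibition across valid replicates above about 55%, limit read from the data; inconclusive = mean below that limit but half or more replicates reach it; inactive = mean below it, under half of replicates reach it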;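 note: signal also drops with host cell toxicity which is not excluded here; higher percent means less beta-gal luminescence so fewer parasites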
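System: NIH/3T3 fibroblasts plus reporter T. cruzi. Medium: DMEM plus 2% FBS. Probe or stimulus: 5000 reporter trypomastigotes per well. Compound: single 50 nL compound addition per well in DMSO. Incubation: co-culture of at least 90 h after 3 h attachment. Detection: GalScreen β-gal luminescence, detergent lysis, 60 min. Evaluation: parasite load inhibition, %.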
Calb FLC: C. albicans growth inhibition with fluconazole, primary screen, CaCi-2 strain, Alamar Blue fluorescence | C. albicans CaCi-2 (fluconazole-resistant clinical isolate) + fluconazole, 48 h | growth inhibition, % (no concentration beside the values) | 300,000 tested, 0.57% active | AID 1979, 2009;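 active = growth inhibition above about 58% in most replicates, limit read from the data, passing the limit was not always enough; inconclusive = exactly half the replicates above a set limit; inactive = most replicates below a set limit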;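 note: all wells also contain fluconazole at 8 µg/ml as a sub-toxic cotreatment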
Mdm2 MdmX PPI: inhibitors of human Mdm2-MdmX association, primary screen, cell-based, luminescence, split luciferase, SaOS-2, uHTS; Protein Mdm4 (Homo sapiens) + E3 ubiquitin-protein ligase Mdm2 (Homo sapiens), …; SaOS-2 split-luciferase Mdm2/MdmX complementation; inhibition, % at 8 µM; 330,000 tested, 3% active;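 active = inhibition of at least 50% at 8 µM in the primary screen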
Target sequence (O15151 whole entry, looked up): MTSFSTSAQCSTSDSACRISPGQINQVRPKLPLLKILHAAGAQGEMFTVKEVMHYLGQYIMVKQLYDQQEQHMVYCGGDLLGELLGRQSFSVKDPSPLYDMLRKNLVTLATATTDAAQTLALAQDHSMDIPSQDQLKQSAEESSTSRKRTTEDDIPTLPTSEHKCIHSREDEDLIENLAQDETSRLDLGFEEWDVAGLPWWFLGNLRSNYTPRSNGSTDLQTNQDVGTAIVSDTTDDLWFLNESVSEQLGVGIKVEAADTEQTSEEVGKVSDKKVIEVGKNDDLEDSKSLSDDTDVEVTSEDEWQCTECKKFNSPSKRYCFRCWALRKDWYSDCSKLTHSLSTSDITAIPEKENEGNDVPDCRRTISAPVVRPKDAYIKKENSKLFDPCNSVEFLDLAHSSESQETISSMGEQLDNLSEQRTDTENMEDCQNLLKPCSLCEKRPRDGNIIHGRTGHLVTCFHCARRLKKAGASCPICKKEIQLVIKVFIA
Target sequence (Q00987 whole entry, looked up): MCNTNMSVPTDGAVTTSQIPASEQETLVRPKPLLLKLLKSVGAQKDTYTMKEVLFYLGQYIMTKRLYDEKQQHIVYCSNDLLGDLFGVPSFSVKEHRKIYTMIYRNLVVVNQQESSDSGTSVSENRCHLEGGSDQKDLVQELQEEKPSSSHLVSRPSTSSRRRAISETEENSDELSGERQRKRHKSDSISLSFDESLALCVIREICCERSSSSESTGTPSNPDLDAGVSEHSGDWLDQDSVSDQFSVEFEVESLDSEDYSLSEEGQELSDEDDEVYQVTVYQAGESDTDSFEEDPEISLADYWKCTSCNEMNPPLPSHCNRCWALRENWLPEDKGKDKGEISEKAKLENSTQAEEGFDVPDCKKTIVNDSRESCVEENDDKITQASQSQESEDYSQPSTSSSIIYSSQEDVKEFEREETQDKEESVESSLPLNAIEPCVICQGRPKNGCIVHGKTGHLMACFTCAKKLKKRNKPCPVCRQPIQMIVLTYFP
Beta apoptosis: inhibitors of cytokine-induced beta cell apoptosis, primary screen, luminescence; INS-1E cytokine-induced death, ATP luminescence, 48 h; percent of positive-control rescue, neutral wells zero; protection from apoptosis, % (concentration not given with the values); 300,000 tested, 0.8% active;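 active = Every replicate reaches about 75%, or at least half do and their mean reaches it too, limit read from the data; inconclusive = At least half of replicates reach the limit but their mean does not; inactive = Under half of replicates reach the limit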;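 note: higher means more ATP so stronger rescue from cytokine killing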
CSC inhib: cancer stem cell viability inhibitors, primary screen, luminescence. cancer stem cell-like cells viability. AID 2717, 2010. 300,000 tested, 1.1% active. inhibition, % at 7.5 µM; in the data active = inhibition above about 75%; inconclusive = no clear call, values can overlap the other calls; tested in HMLE shEcad cells
Hits are given with their value; - = inactive; ? = inconclusive; . = no result given.

SMILES	SKKanGAS inh	T cruzi inh	Calb FLC	Mdm2 MdmX PPI	Beta apoptosis	CSC inhib
CCCCN(C(=O)c1cc(-c2ccncc2)nc2ccccc12)c1c(N)n(CC(C)C)c(=O)[nH]c1=O	.	.	.	-	-	-
FC(F)(F)c1cccc(NC(=S)NNC(=S)Nc2cccc(C(F)(F)F)c2)c1	101	55	-	-	97	110
Cc1cccc(OCCCCCn2ccnc2)c1	-	57.5	-	-	-	-
O=C(CC(Cc1ccccc1)C(=O)O)Nc1cccc(C(F)(F)F)c1 (configuration not stated)	-	-	-	-	-	-
CCOc1ccc(-n2c(-c3ccccc3)c[n+]3c2CCCCC3)cc1	-	60	87	-	99	-
COc1ccc(N2C(N)=NC(N)=NC2(C)C)cc1	73	-	-	.	-	-
CC(C)(C)c1ccc(C(=O)Nc2ccc(Cl)cc2)cc1	-	-	-	-	-	-
S=c1[nH]nc(-c2cc(-c3ccccc3)n[nH]2)n1/N=C/c1c(Cl)cccc1Cl	61	-	-	-	-	-
COc1ccc(OC)c(/C=C/C(=O)Nc2ccc(OC)nc2)c1	-	-	113	-	-	-
O=C(CCN1CCN(c2ccccc2)CC1)c1ccc(Br)cc1	-	62	-	-	-	-
Nc1nc(-c2ccc3c(c2)CCCC3)c(CC(=O)O)s1	-	-	-	-	-	-
Cc1ccc(-c2csc3nc4cc(C(N)=O)ccc4c(=O)n23)cc1	-	-	-	-	-	-
CCC(OC(=O)c1ccco1)C(=O)NC1CCCC1 (configuration not stated)	-	-	-	-	-	-
CC[C@@]12C(=O)N(c3cccc(Cl)c3)C(=O)N1[C@H](c1ccc(Br)cc1)[C@@H]1C(=O)N(C(C)(C)C)C(=O)[C@@H]12	-	-	-	-	-	-
O=C(O)/C(=C\c1ccc(Br)cc1)NC(=O)c1cccs1	-	-	-	-	-	-
Cc1ccccc1CS(=O)(=O)c1ccc(C(=O)N2CCOCC2)cc1[N+](=O)[O-]	-	-	-	-	-	-
S=c1[nH]nc(-c2cc(-c3ccccc3)n[nH]2)n1/N=C/c1ccc(Br)s1	60	-	-	-	-	-
O=C1C=C(c2ccc(F)cc2OCc2ccccc2)C[C@@H](c2ccc(F)cc2)C1	.	.	.	-	-	93
Cc1cccc2c(C(=O)N3CCN(c4ccccn4)CC3)cc(-c3cccc(Br)c3)nc12	-	-	-	-	112	-
O=c1c2ccccc2[nH]c(=S)n1CCCN1CCC(Cc2ccccc2)CC1	-	56	-	-	-	-
O=C(NC(Cc1ccccc1)C(=O)NCc1ccccn1)c1ccco1 (configuration not stated)	-	-	103	-	-	.
CNC(=S)/N=C/NOCc1ccc(Cl)cc1Cl	-	74.5	92.9	-	.	-
CCCCOc1ccc(N2C(N)=NC(N)=NC23CCCCC3)cc1	-	-	-	-	-	-
CCCCN(CCCC)S(=O)(=O)c1ccc(NC(=O)c2ccc([N+](=O)[O-])cc2Cl)cc1	-	79	-	.	-	-
CC1CCCCC1NC(=O)/C(C#N)=C/c1ccccc1F (configuration not stated)	-	-	-	-	-	81
SMILES	SKKanGAS inh	T cruzi inh	Calb FLC	Mdm2 MdmX PPI	Beta apoptosis	CSC inhib
O=C(O)c1ccc(N=Nc2c(O)[nH]c3cc(Cl)ccc23)cc1	70	-	-	-	-	-
O=C(Nc1ccc(S(=O)(=O)N2CCOCC2)cc1)c1ccc([N+](=O)[O-])o1	-	-	-	-	-	?
CCC1CCCCN1c1nc(-c2ccncc2)nc2ccccc12 (configuration not stated)	-	63	-	-	-	-
COc1cc(/C=N\NC(=O)c2ccc(Cn3nc([N+](=O)[O-])c(Cl)c3C)o2)ccc1O	-	-	-	-	-	-
CCOc1ccccc1-c1nnc(SCC(=O)NC2(C#N)CCCC2)o1	.	.	.	-	-	-
CC(NC(=O)C1CCC(C(=O)NC(C)c2ccccc2)CC1)c1ccccc1 (configuration not stated)	-	-	-	-	238	110
O=C(c1ccc2c(=O)n(Cc3ccccc3)c(=S)[nH]c2c1)N1CCOCC1	-	-	-	-	-	-
Cc1ccc2oc(=O)c3cc(C(=O)NCCCN4CCN(C)CC4)sc3c2c1	-	-	-	-	-	-
CCOc1ccc(NC(=S)NNC(=S)Nc2cccc(C(F)(F)F)c2)cc1	51	-	-	-	-	-
COc1ccc(-c2nn(-c3ccccc3)cc2C(=O)N(C)CC(=O)Nc2cccc(F)c2)cc1	.	.	.	-	-	80
CC1(C)Cc2c(cnn2-c2ccccc2)-c2c1c1ccccc1n2CC(O)CCl (configuration not stated)	64	-	-	-	-	-
CC(C)(C)c1ccc(OCCCC(=O)NC2=NCCS2)cc1	62	-	-	-	-	-
CCN1CCN(C2=C(NS(=O)(=O)c3ccccc3)C(=O)c3ccccc3C2=O)CC1	-	-	-	-	82	-
Cc1cc(Cl)ccc1NC(=O)CN1CCCC1	-	-	-	-	-	-
Cc1ccc(-c2nnn(CC(=O)N(CC(=O)NC3CCCCC3)c3ccc(F)c(Cl)c3)n2)o1	-	-	-	-	-	-
Cc1ccc(N=C2SC(C(=O)Nc3ccc(OC(F)(F)F)cc3)C(N)=C2C(=O)Nc2c(C)cc(C)cc2C)cc1 (configuration not stated)	.	.	.	.	99	106
O=C(NCCC(=O)N1CCN(Cc2c(F)cccc2Cl)CC1)c1ccc(Cl)cc1	.	.	.	-	-	-
CCN(c1ccc(OC)cc1)S(=O)(=O)c1nnc(NC(=O)c2ccccc2Cl)s1	50	-	-	-	-	-
Cc1ccc(C#N)c(SCc2cc3c(cc2Cl)OCO3)n1	-	-	-	-	-	-
CN(C)S(=O)(=O)c1ccc(C(=O)Nc2nc(-c3cc4ccccc4o3)cs2)cc1	-	-	-	-	-	-
CCN(CC(=O)NCc1cccs1)C(=O)c1ccc([N+](=O)[O-])o1	-	63	-	-	-	-
Cc1cc(NC(=O)CCCN2C(=O)/C(=C\c3cccs3)SC2=S)no1	-	-	-	-	-	-
CN1C(=O)/C(=C/c2cn(CC(=O)N3CCCCC3)c3ccccc23)NC1=S	.	.	112	-	-	-
CCN(CCS(=O)(=O)c1ccc(Cl)cc1)C(=O)Nc1ccc(Cl)cc1	-	-	-	-	-	-
COc1ccc(Cn2nnnc2C(c2ccccn2)N2CCN(c3cc(Cl)ccc3C)CC2)cc1 (configuration not stated)	-	65	-	-	-	-
Cc1cccc(N(CC(=O)NCc2ccco2)C(=O)CCC(=O)Nc2ccccn2)c1C	-	-	-	-	-	-
